High-throughput results (PubChem BioAssay)
Rpn11 inh – Rpn11 (PSMD14) deubiquitinase inhibitors, primary screen, biochemical, fluorescence polarization, uHTS; 360,000 compounds, 0.59% hits; human 26S proteasome, Ub4-pepOG fluorescence polarization; 20S core pre-blocked with epoxomicin; inhibition, % at 20 µM; AID 588493, 2011;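 active = inhibition at 20 µM, scaled to each plate's controls, above about 33%, limit read from the data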
Neddylation inh – inhibitors of cullin neddylation, primary screen, biochemical, TR-FRET, uHTS, NAE and Ubc12; inhibition, % at 25 µM; 360,000 compounds, 0.58% hits; NEDD8-conjugating enzyme Ubc12 (Homo sapiens) + NEDD8-activating enzyme E1 regulatory …; in the data active = inhibition above about 36%
HNF4A DNA FP – change in binding of human HNF4A to DNA, primary screen, biochemical, fluorescence polarization, FITC-DNA. 1 h. Hepatocyte nuclear factor 4-alpha (Homo sapiens), P41235. 360,000 compounds, 0.3% hits. activity change, % at 10 µM; in the data active = activity change above about 30%, passing the limit was not always enough
TbMetRS inhib – T. brucei MetRS inhibitors, primary screen, biochemical, luminescence. methionyl-tRNA synthetase (Trypanosoma brucei brucei). purified T. brucei MetRS, ATP depletion, Kinase-Glo luminescence. inhibition, % at 11.9 µM. 360,000 compounds, 0.4% hits;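 active = inhibition above a per-plate cutoff of the control wells' mean inhibition plus 3 SD, cut at about 5.5% in these data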;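 also: 0% = DMSO wells median and 100% = median of wells with control inhibitor compound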
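technique = Kinase-Glo luminescence, ATP depletion format | system = purified MetRS (methionyl-tRNA synthetase) enzyme from Trypanosoma brucei | timing = 15 min preincubation, 2 h reaction, all 25 °C | evaluation = percent inhibition versus plate control medians | dosing = single dose, 11.9 µM final nominal, 0.9% final DMSO | also added = substrates ATP, L-methionine and bulk Escherichia coli tRNA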
CSN inh – inhibitors of CSN-mediated cullin deneddylation, primary screen, biochemical, fluorescence polarization, uHTS; COP9 signalosome complex subunit 5 (Homo sapiens), Q92905; Purified CSN, SCF-Nedd8-OG deneddylation; inhibition, % at 12.5 µM; 360,000 compounds, 0.38% hits; AID 651999, 2013;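 active = pattern-corrected inhibition above about 35%, with an unprinted fluorescence ratio check between 0.5 and 1.5, limit read from the data, passing the limit was not always enough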;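 also: 0% = enzyme with substrate and 100% = substrate without enzyme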
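Material: purified human Csn5 enzyme expressed in HEK293T cells / Medium: Tris buffer pH 7.5, NaCl, DTT, Tween-20, trehalose, ovalbumin / Compound dosing: 12.5 µM single point / Schedule: 90 min incubation of compound, enzyme and substrate at room temperature / Signal: fluorescence polarization of the substrate / Control set: no-enzyme wells high, enzyme-with-substrate wells low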
PREPL inh – PREPL enzyme inhibitors, primary screen, biochemical, fluorescence polarization; inhibition, % at 5.96 µM; AID 2751, 2010; 320,000 compounds, 0.68% hits; Prolyl endopeptidase-like (Homo sapiens), Q4J6C6; recombinant PREPL, fluorescence polarization activity-based probe; in the data active = inhibition above about 43%;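 also: 0% = enzyme with DMSO and 100% = wells lacking enzyme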
Target sequence (Q4J6C6 whole entry, looked up): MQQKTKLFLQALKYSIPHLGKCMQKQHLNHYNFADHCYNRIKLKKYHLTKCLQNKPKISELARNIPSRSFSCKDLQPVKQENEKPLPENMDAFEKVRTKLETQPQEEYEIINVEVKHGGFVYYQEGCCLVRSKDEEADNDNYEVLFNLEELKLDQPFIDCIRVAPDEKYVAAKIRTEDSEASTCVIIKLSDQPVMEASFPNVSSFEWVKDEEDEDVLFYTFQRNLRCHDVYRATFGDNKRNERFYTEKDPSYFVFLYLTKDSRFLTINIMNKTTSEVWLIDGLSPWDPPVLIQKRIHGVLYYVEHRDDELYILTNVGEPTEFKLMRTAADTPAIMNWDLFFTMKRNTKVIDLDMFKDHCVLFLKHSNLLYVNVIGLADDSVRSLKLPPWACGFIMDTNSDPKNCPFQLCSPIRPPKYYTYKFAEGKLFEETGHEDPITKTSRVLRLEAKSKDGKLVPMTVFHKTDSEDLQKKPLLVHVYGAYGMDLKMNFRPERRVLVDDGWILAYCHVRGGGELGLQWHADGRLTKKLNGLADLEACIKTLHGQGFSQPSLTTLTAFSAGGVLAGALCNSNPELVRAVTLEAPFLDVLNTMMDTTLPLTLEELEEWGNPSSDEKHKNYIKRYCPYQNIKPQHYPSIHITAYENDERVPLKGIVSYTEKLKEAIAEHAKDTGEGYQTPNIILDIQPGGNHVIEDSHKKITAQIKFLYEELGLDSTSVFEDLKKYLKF
Rpn11 confirm – Rpn11 (PSMD14) deubiquitinase inhibitors, confirmation, biochemical, fluorescence polarization, single concentration | shares compounds with Rpn11 inh | purified human 26S proteasome, Ub4-pepOG fluorescence polarization; proteasome pretreated with epoxomicin | inhibition, % at 20 µM | 1,900 compounds, 29% hits
MMP-2 counter – MMP-2 enzyme inhibition, confirmation, counter-screen for RPN11 inhibitor project, biochemical, fluorescence, single concentration. shares compounds with Rpn11 inh. recombinant MMP-2, FRET peptide cleavage fluorescence. inhibition, % at 20 µM. 1,900 compounds, 4% hits;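 also: human MMP-2 activated beforehand with APMA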
Thrombin FP – bovine thrombin protease inhibition, confirmation, counter-screen for Rpn11 inhibitor project, biochemical, fluorescence polarization, single concentration; shares compounds with Rpn11 inh; inhibition, % at 20 µM; AID 602333, 2012; bovine thrombin cleavage of Ub4-pepOG; 1,900 compounds, 13% hits;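 active = mean inhibition at least 40% at 20 µM, or signal 3 deviations below plate average, so some actives read negative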;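 also: plate controls were thrombin with DMSO for no effect and buffer wells lacking thrombin for full effect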
Active calls of the source: *; x = no result given; + = active, no number. Rows were chosen to be rich in hits. Some 2.4% of all compounds tested hit in one or more screens of this group. Rule as the data show it, unless noted: active = inhibition above about 40%; inactive = the rest.

SMILES	Rpn11 inh	Neddylation inh	HNF4A DNA FP	TbMetRS inhib	CSN inh	PREPL inh	Rpn11 confirm	MMP-2 counter	Thrombin FP
Cc1cccc(-n2c(C)cc(/C=C3/C(=N)N4C(c5ccccc5)=CSC4=NC3=O)c2C)c1	56.9*	x	24.9	-0.2	2.2	1.4	-5.7	-37.0	-26.5
COc1ccc(NC(=O)c2cc(OC)c(OC)cc2OC)c(S(=O)(=O)N2CCOCC2)c1	161.2*	0.1	-21.1	-0.4	-0.7	11.6	-2.5	6.2	-3.2
COC(=O)c1ccccc1NC(=O)CCS(=O)(=O)c1ccc(Br)cc1	43.3*	1.1	-58.3	-0.3	16.7	x	114.0*	25.0	-51.1
CCC(=O)N1CCCC(C)(C(=O)Nc2ccc3oc(CC)nc3c2)C1 (centres undefined)	6.0	-10.4	-1.4	-0.3	-6.0	x	x	x	x
C/C(=N\Nc1nc(-c2cc(C)ccc2C)cs1)c1cc2c(ccc3ccccc32)oc1=O	46.5*	37.7	12.3	-0.8	-13.1	0.4	14.4	-11.8	-8.5
CCCCCCSc1cc(-c2nc3cnccn3c2NCCCC)ccc1OC	4.7	x	11.2	-0.4	2.4	18.5	x	x	x
O=c1c2c(nc3cc(-c4ccccc4Cl)[nH]n13)CCS2	56.3*	x	-5.1	-0.3	80.9*	16.9	12.3	0.3	9.8
COc1cc(OC)c(OC)cc1/C=C1\Oc2cc(OS(C)(=O)=O)ccc2C1=O	96.7*	-6.9	73.4*	-0.5	55.1*	8.4	69.2*	4.6	-12.1
Cc1c(OCc2nn[nH]n2)ccc2c3c(c(=O)oc12)CCCC3	-3.1	x	-0.1	0.1	0.4	5.0	x	x	x
O=C1[C@@H]2Cc3c([nH]c4ccccc34)C(c3ccccc3)N2C(=O)CN1C1CCN(Cc2ccccc2)CC1 (some centres undefined)	7.9	-6.0	-3.2	-0.9	1.8	28.9	x	x	x
O=C(C[C@H]1C[C@H](C(=O)N2CCCCC2)[C@@]2(CCc3ccccc3)c3[nH]c4cc(-c5ccco5)ccc4c3CCN2C1=O)NCc1ccco1	78.0*	x	19.8	-1.6	18.9	x	24.6	1.1	11.2
COC(=O)C1=C(C)NC(C)=C(C(=O)OC)C1c1ccc(-c2cc(Cl)ccc2Cl)o1	13.5	x	3.0	-0.7	1.5	-4.6	x	x	x
CC(=O)Nc1ccc(CN(C)c2c(C)nc3ccc(C(=O)N(C)Cc4ccco4)cn23)cc1	-2.8	-0.5	1.7	-0.2	3.2	x	x	x	x
OC(c1cccc(F)c1)c1ncc(-c2ccc3ccccc3c2)[nH]1 (centres undefined)	-6.1	15.7	-0.7	1.4	1.7	x	x	x	x
COC(=O)CN1C(=S)N(c2ccc(F)cc2)C(=O)C1CC(=O)Nc1ccc(F)cc1 (centres undefined)	1.6	3.0	-1.6	0.7	2.5	2.5	x	x	x
CC(=O)C1=C(C)NC(SCC(=O)c2ccc(Cl)c(Cl)c2)=C(C#N)C1c1ccco1 (centres undefined)	41.2*	3.1	16.4	0.0	10.7	33.9	22.3	44.6*	15.3
COc1cc(/C=C(\C#N)C(=O)NCCc2ccccc2)cc(OC)c1O	79.4*	-39.8	9.1	-0.7	34.6	4.4	53.6*	3.1	52.3*
COc1ccc(C(=O)N2CCCC(c3cc(C(=O)Nc4ccccc4)no3)C2)cc1 (centres undefined)	-0.4	2.9	5.0	-0.4	6.0	x	x	x	x
N#C/C(=C(/O)COC(=O)CSc1ccc2ccccc2c1)c1nc2ccccc2[nH]1	43.4*	-4.8	14.8	0.7	12.0	8.8	30.9	-48.0	24.7
COc1ccc(-n2nnc3c(=O)n(CC(=O)Nc4ccc5c(c4)OCCO5)cnc32)cc1OC	43.8*	33.5	-0.9	-0.5	9.1	2.3	17.0	-25.2	6.9
Cc1cccc(-n2cnc(C(=O)N/N=C\c3ccc(Br)cc3)c2)n1	49.1*	-7.1	2.9	-0.9	15.0	-3.6	-8.2	-39.2	-13.9
Cc1nn(CC(=O)c2ccc(Cl)s2)c(C)c1[N+](=O)[O-]	44.2*	-47.4	15.3	0.5	-3.6	-3.9	19.2	6.4	17.0
CC(C)n1c(=O)c2ccccc2n1S(C)(=O)=O	x	-6.0	1.3	-0.5	-4.6	x	x	x	x
Cc1ccc(C(=O)/C=C/c2ccc(-c3ccc(C)cc3)o2)cc1	42.9*	2.3	5.8	-0.3	3.4	4.8	18.4	0.5	-12.6
CN(C)C(=O)CSc1cccc2cccnc12	69.2*	x	-4.1	-1.4	1.4	5.4	23.7	-15.7	-1.9
Cn1c(CCNC(=O)c2ccc(Cl)cc2)n[nH]c1=S	41.4*	0.6	-0.3	-0.4	1.1	-5.1	7.8	0.1	-2.9
CN(CC(=O)Nc1ccc(F)c(F)c1F)C(=O)c1cc(S(=O)(=O)N(C)C)ccc1N1CCCC1	-2.0	-9.6	-1.2	-0.1	-0.9	x	x	x	x
c1cncc(CNc2ncnc3ccc(-c4cccnc4)cc23)c1	-8.3	-14.6	-1.5	-0.1	-3.5	1.2	x	x	x
Cc1[nH]c(=O)[nH]c(=O)c1C=CC(=O)NC(CO)CS(=O)Cc1ccccc1 (centres undefined)	-5.0	-3.8	-1.9	0.1	-5.6	x	x	x	x
COc1ccc(/C=N/n2c(C)nc3c([nH]c4ccccc43)c2=O)cc1CN1CCCC(C)(C)C1	3.1	3.3	0.5	0.2	6.8	3.9	x	x	x
